The results in this text go back to ChEMBL document CHEMBL4422627, “Discovery of potent, orally bioavailable ERK1/2 inhibitors with isoindolin-1-one structure by structure-based drug design” (Eur J Med Chem, 2019).

Calls of active or inactive are those of the source. No cut-off for these calls is given here.

Chain of Mitogen-activated protein kinase 3 (P27361 whole entry): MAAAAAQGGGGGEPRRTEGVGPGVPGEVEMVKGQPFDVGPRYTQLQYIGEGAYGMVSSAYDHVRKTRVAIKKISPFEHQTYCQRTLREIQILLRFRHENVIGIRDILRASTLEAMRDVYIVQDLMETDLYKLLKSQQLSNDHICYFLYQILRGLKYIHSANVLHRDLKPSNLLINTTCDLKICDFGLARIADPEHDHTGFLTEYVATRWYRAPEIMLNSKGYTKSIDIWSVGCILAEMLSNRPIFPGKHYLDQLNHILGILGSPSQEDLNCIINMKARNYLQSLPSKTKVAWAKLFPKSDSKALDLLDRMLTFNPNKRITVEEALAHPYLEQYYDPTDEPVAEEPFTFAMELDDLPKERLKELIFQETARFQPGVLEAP

One series deals with HCT-116. Kind of series: Antiproliferative activity against human HCT116 cells after 72 hrs by MTT assay. The settings on record: HCT-116, 72 h. It is filed as functional, cell-based. On the technique in general: Formazan colour is commonly taken as a measure of viable cells.
A word on the IC50: it is the concentration that gives 50% inhibition. High values mean lower potency, low ones higher potency. For the compound `Cn1cc(Nc2nccc(-c3ccc4c(c3)C(=O)N(C(CO)c3cccc(Cl)c3)C4)n2)cn1` (configuration not stated), the IC50 is 201 nM.
Still for that read-out and setting: the result for `Cn1nccc1Nc1nccc(-c2ccc3c(c2)C(=O)N(C(CO)c2cccc(Cl)c2)C3)n1` (configuration not stated) reads 251 nM.
With `O=C1c2cc(-c3ccnc(NC4CCOCC4)n3)ccc2CN1Cc1cccc(Cl)c1`, the IC50 turned out to be 150 nM. Compared with the last compound, the IC50 is about 1.7-fold lower.

The test system of a further series is COLO 205. The series is described as follows: Antiproliferative activity against human COLO205 cells after 72 hrs by MTT assay. It is filed as functional, cell-based. The settings on record: COLO 205, 72 h.
`Cn1cc(Nc2nccc(-c3ccc4c(c3)C(=O)N(C(CO)c3cccc(Cl)c3)C4)n2)cn1` (configuration not stated) returned an IC50 of 227 nM.
Same read-out and setting: to `Cn1nccc1Nc1nccc(-c2ccc3c(c2)C(=O)N(C(CO)c2cccc(Cl)c2)C3)n1` (configuration not stated) belongs 252 nM.
On the same count and under the same terms, the result for `O=C1c2cc(-c3ccnc(NC4CCOCC4)n3)ccc2CN1Cc1cccc(Cl)c1` reads 170 nM.

For the next series, the target named is T1, Mitogen-activated protein kinase; ERK1/ERK2 (Homo sapiens) (UniProt P27361+P28482). The series is described as follows: Inhibition of ERK1/2 phosphorylation at Thr202/Tyr204 residues in human HCT116 cells by Western blot analysis.
T1 sequence (P27361 whole entry, looked up): as the sequence (P27361 whole entry) above
T1 sequence (P28482 whole entry, looked up): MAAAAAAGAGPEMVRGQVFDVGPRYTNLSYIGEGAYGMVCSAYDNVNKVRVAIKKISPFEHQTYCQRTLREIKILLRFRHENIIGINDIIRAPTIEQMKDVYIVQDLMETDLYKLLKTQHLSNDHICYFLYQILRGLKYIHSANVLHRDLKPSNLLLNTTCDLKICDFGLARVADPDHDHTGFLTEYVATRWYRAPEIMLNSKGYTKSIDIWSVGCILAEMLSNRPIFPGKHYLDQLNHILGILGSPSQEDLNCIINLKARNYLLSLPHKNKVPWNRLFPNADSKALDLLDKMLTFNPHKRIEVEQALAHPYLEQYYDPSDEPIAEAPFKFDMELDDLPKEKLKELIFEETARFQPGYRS
Conditions: not given
It is filed as cell-based. The method, boiled down:
(§1)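 Phosphorylation of ERK1/2 and RSK in HCT116 cells measured by western blot over a range of compound concentrations; means ± SD of three independent experiments, each condition run in triplicate.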
In the case of `O=C1c2cc(-c3ccnc(NC4CCOCC4)n3)ccc2CN1C(CO)c1cccc(Cl)c1` (configuration not stated), the inhibition result is “Dose-dependent effect”.

A further series relates to K562. The series is described as follows: Antiproliferative activity against human K562 cells after 72 hrs by MTT assay. It is filed as functional, cell-based. The settings on record: K562, 72 h.
As for `Cn1cc(Nc2nccc(-c3ccc4c(c3)C(=O)N(C(CO)c3cccc(Cl)c3)C4)n2)cn1` (configuration not stated), 3820 nM corresponded to half-maximal inhibition (IC50).
The same measure, in the same setting: the result for `Cn1nccc1Nc1nccc(-c2ccc3c(c2)C(=O)N(C(CO)c2cccc(Cl)c2)C3)n1` (configuration not stated) reads 2930 nM.
Same read-out and setting: the result for `Cn1nccc1Nc1nccc(-c2ccc3c(c2)C(=O)N(Cc2cccc(Cl)c2)C3)n1` reads 2870 nM; that for `O=C1c2cc(-c3ccnc(NC4CCOCC4)n3)ccc2CN1Cc1cccc(Cl)c1`, 1550 nM.

For the next series, the system named is SW626. Kind of series: Antiproliferative activity against human SW626 cells after 72 hrs by MTT assay. It is filed as functional, cell-based. The settings on record: SW626, 72 h.
With `Cn1cc(Nc2nccc(-c3ccc4c(c3)C(=O)N(C(CO)c3cccc(Cl)c3)C4)n2)cn1` (configuration not stated), the IC50 came out at 206 nM.
The same measure, in the same setting: the result for `Cn1nccc1Nc1nccc(-c2ccc3c(c2)C(=O)N(C(CO)c2cccc(Cl)c2)C3)n1` (configuration not stated) reads 252 nM; that for `O=C1c2cc(-c3ccnc(NC4CCOCC4)n3)ccc2CN1Cc1cccc(Cl)c1`, 255 nM.

Another series has as its target T1, Mitogen-activated protein kinase; ERK1/ERK2 (Homo sapiens). Kind of series: Inhibition of ERK1/2 in human HCT116 cells assessed as reduction in RSK phosphorylation at Thr359/Ser363 residues by Western blot analysis.
Conditions: not given
It is filed as cell-based. In short, it runs like this:
as §1
`O=C1c2cc(-c3ccnc(NC4CCOCC4)n3)ccc2CN1C(CO)c1cccc(Cl)c1` (configuration not stated): the inhibition entry is “Dose-dependent effect”.

A further series concerns the target Mitogen-activated protein kinase 3 (Homo sapiens, UniProt P27361). The series is described as follows: Inhibition of ERK1 (unknown origin) using […] as substrate after 40 mins by ADP-Glo luminescence assay.
Conditions: not given
On the technique in general: ADP-Glo first removes unused ATP, then detects ADP through luciferase.
With `Cn1cc(Nc2nccc(-c3ccc4c(c3)C(=O)N(C(CO)c3cccc(Cl)c3)C4)n2)cn1` (configuration not stated), the IC50 was determined as 4.1 nM.
`Cn1nccc1Nc1nccc(-c2ccc3c(c2)C(=O)N(C(CO)c2cccc(Cl)c2)C3)n1` (configuration not stated) registered a half-inhibitory concentration (IC50) of 3.6 nM.
Still for that read-out and setting: the result for `O=C1c2cc(-c3ccnc(NC4CCOCC4)n3)ccc2CN1Cc1cccc(Cl)c1` reads 3.3 nM.

The next series deals with Mitogen-activated protein kinase 1 (Homo sapiens, UniProt P28482). Kind of series: Inhibition of ERK2 (unknown origin) using […] as substrate after 40 mins by ADP-Glo luminescence assay.
Chain of Mitogen-activated protein kinase 1 (P28482 whole entry): as the sequence (P28482 whole entry, looked up) above
Conditions: not given
As to `Cn1cc(Nc2nccc(-c3ccc4c(c3)C(=O)N(C(CO)c3cccc(Cl)c3)C4)n2)cn1` (configuration not stated), the half-maximal inhibitory concentration (IC50) turned out to be 1.2 nM.
In turn, `Cn1nccc1Nc1nccc(-c2ccc3c(c2)C(=O)N(C(CO)c2cccc(Cl)c2)C3)n1` (configuration not stated) gave an IC50 of 1.9 nM.
Still for that read-out and setting: to `Cn1nccc1Nc1nccc(-c2ccc3c(c2)C(=O)N(Cc2cccc(Cl)c2)C3)n1` belongs 3.5 nM; to `O=C1c2cc(-c3ccnc(NC4CCOCC4)n3)ccc2CN1Cc1cccc(Cl)c1`, 1.6 nM.

The next series has as its system NCM460. Kind of series: Cytotoxicity against human NCM460 cells assessed as reduction in cell viability at 10000 nM after 72 hrs by MTT assay. It is filed as cell-based. The conditions noted are these: ncm460, 72 h, 10 µM.
Turning to `Cn1cc(Nc2nccc(-c3ccc4c(c3)C(=O)N(C(CO)c3cccc(Cl)c3)C4)n2)cn1` (configuration not stated), the Activity result is listed as “Non-Toxic”.

A further series has as its system WM 266-4. Kind of series: Antiproliferative activity against human WM266.4 cells after 72 hrs by MTT assay. It is filed as functional, cell-based. The conditions noted are these: WM 266-4, 72 h.
`Cn1cc(Nc2nccc(-c3ccc4c(c3)C(=O)N(C(CO)c3cccc(Cl)c3)C4)n2)cn1` (configuration not stated): the midpoint of inhibition, the IC50, lay at 211 nM.
Still for that read-out and setting: to `Cn1nccc1Nc1nccc(-c2ccc3c(c2)C(=O)N(C(CO)c2cccc(Cl)c2)C3)n1` (configuration not stated) belongs 217 nM.
The same measure, in the same setting: to `O=C1c2cc(-c3ccnc(NC4CCOCC4)n3)ccc2CN1Cc1cccc(Cl)c1` belongs 220 nM.

Another series concerns HCT-116. Kind of series: Induction of apoptosis in human HCT116 cells assessed as increase in condense bright apoptotic nuclei formation at 1 uM by Hoechst 33258 staining-based assay. It is filed as functional, cell-based.
Conditions: not given
The method, boiled down: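 After compound incubation, HCT116 cells stained with Hoechst 33258 and examined for condensed, bright apoptotic nuclei; n=3 per group.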
In the case of `O=C1c2cc(-c3ccnc(NC4CCOCC4)n3)ccc2CN1C(CO)c1cccc(Cl)c1` (configuration not stated), the result was Active.
